Common to all, as to type: functional
Settings in all cases: read-out: Activity

Test [1] is described as follows: Neuroprotective effect against glutamate-stimulated rat cortical cells assessed as cell viability at 10 uM after 1 hr by LDH assay relative to control. The method, boiled down:
(§1)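 Mixed neuron–glia cortical cultures from Sprague-Dawley fetal rats (17-19 days old), matured ≥2 weeks and used at 17 days in vitro. Cultures were washed with DMEM and pretreated 1 h with compound in DMSO (0.1% final), then given 100 µM glutamate for 24 h. Viability was read as LDH efflux and expressed as % protection relative to control and glutamate-only cultures. Mean ± STD of three experiments, 5-6 cultures each.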

Test [2] in a line: Neuroprotective effect against glutamate-stimulated rat cortical cells assessed as cell viability at 1 uM after 1 hr by LDH assay relative to control. The method, boiled down: as §1
Test [3] in a line: Neuroprotective effect against glutamate-stimulated rat cortical cells assessed as cell viability at 0.1 uM after 1 hr by LDH assay relative to control. The method, boiled down:
as §1

SMILES strings stand for the structures.

Take `C/C(=C\CO)C(=O)O[C@H]1Cc2cc3ccc(=O)oc3cc2OC1(C)C`: the viability at 10 µM in test [1] came out at 1.2%. Also, the viability at 1 µM in test [2] came out at 19.9%. Moreover, the viability at 0.1 µM in test [3] was 33.2%.

As for `C/C(=C\C(=O)O[C@H]1Cc2cc3ccc(=O)oc3cc2OC1(C)C)CO`, the viability at 10 µM in test [1] was found to be 35.1%. Further, the viability at 1 µM in test [2] stood at 34.1%. The viability at 0.1 µM in test [3] was determined as 38.4%.

Take `C[C@@H]1O[C@]1(C)C(=O)O[C@H]1Cc2cc3ccc(=O)oc3cc2OC1(C)C`: the viability at 10 µM in test [1] stood at 49%. For the same molecule, in test [2], the viability at 1 µM was 52.5%. Besides, the viability at 0.1 µM in test [3] came out at 70%.

As to `C[C@H]1O[C@@]1(C)C(=O)O[C@H]1Cc2cc3ccc(=O)oc3cc2OC1(C)C`, the viability at 10 µM in test [1] was determined as 56.7%. Besides, in test [2], the viability at 1 µM is 61.1%. Further, the viability at 0.1 µM in test [3] worked out at 47.5%.

With `N#Cc1cc2c(cc1[N+](=O)[O-])=NC(=O)C(=O)N=2`, in test [1], the viability at 10 µM was determined as 50.5%. The viability at 1 µM in test [2] was found to be 40.5%. In test [3], the viability at 0.1 µM was determined as 29%.

Take `NC(CCCP(=O)(O)O)C(=O)O` (racemic): the viability at 10 µM in test [1] amounted to 39%. For the same molecule, in test [2], the viability at 1 µM was 25%. The viability at 0.1 µM in test [3] worked out at 10%.

For the molecule `CC1(C)Oc2cc3oc(=O)ccc3cc2C[C@@H]1O` [DECURSINOL], in test [1], the viability at 10 µM came out at 40.7%. In test [2], the viability at 1 µM was determined as 69.6%. The viability at 0.1 µM in test [3] amounted to 33.4%.

In the case of `CC(C)=CC(=O)O[C@H]1Cc2cc3ccc(=O)oc3cc2OC1(C)C` [DECURSIN], the viability at 10 µM in test [1] was found to be 65.1%. Besides, the viability at 1 µM in test [2] stood at 50%. Moreover, the viability at 0.1 µM in test [3] was 39%.

Consider `C[C@]12N[C@H](Cc3ccccc31)c1ccccc12` [DIZOCILPINE], for which the viability at 10 µM in test [1] was 70%. Also, the viability at 1 µM in test [2] came to 65%. Further, the viability at 0.1 µM in test [3] came to 54%.
